# Reference: paper PMC6970276 (OncoTargets and therapy, 2020)
# Legend:
# [1] = Stability test of purified probes in human serum; assay type: in vitro ADME; conditions: 48 h, purified probe, radio-TLC, saline/acetone 1:1, Figure 2
# Method in brief: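 Purified 177Lu-labelled probes were held at room temperature and in human serum. Radiochemical purity was sampled at 1, 4, 12, 24 and 48 h by radio-TLC, developed in saline/acetone 1:1 (v/v) and read on a TLC imaging scanner.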
# [2] = Biodistribution in tumor-bearing nude mice; assay type: in vivo; conditions: for tissue uptake at 4 h / tissue uptake at 12 h / tissue uptake at 24 h / tissue uptake at 48 h: female, nude, mouse, iv, 1.85 MBq, total radioactivity; for Tumor/Blood: ratio, n=3
# Method in brief: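 Female nude mice bearing subcutaneous K1 tumours (5 × 10^6 cells, right forelimb), used once tumours exceeded 1 cm3. The 177Lu-labelled test compound (1.85 MBq in 100 μL) was injected into the tail vein, n = 3 per time point. Mice were killed at 4, 12, 24 and 48 h. Blood, tumour and organs (including brain, bone, heart) were weighed and gamma-counted. %ID/g = tissue counts/(injected counts × tissue mass) × 100%.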
# [3] = system: K1 cells; experiment: In vitro retention assay in K1 cells; assay type: cell-based; conditions: 6 hrs loading, medium replaced, 2, 4, 6 and 8 hrs, γ-counter
# [4] = system: K1 xenografts; experiment: SPECT/CT imaging of K1 xenografts; assay type: in vivo, nude mice; conditions: SPECT ROI, 24h after tail vein injection of 37 MBq; tumor-bearing mouse
# Method in brief: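 Female nude mice bearing K1 xenografts (over 1 cm3) received 37 MBq of the 177Lu-labelled test compound in 100 μL by tail vein. Static SPECT/CT imaging at 4, 12, 24 and 48 h, prone: high-energy collimation, 113 and 208 keV peaks, 256 × 256 matrix, 10-min acquisitions. T/NT was calculated from regions of interest. CT fusion was done at the clearest time point.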
# [5] = system: K1 xenografts; experiment: Therapeutic evaluation in tumor-bearing nude mice; assay type: in vivo
# Method in brief: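 K1 xenograft-bearing nude mice, randomised into three groups (n = 5). Each group received tail-vein injections (100 μL) every 4 days, three times: radiolabelled test compound (11.1 MBq/5 μg), unlabelled test compound (5 μg) or 0.9% saline. Followed for 45 days. Tumour volume = a × b²/2 (long, short diameters). Growth curves compared by repeated-measures analysis, survival by log-rank test.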
smiles,measurement,setting,value
"Cc1cn(CC(=O)N(CCNC(=O)COCCOCCNC(=O)COCCOCCNC(=O)CN2CCN(CC(=O)O)CCN(CC(=O)O)CCN(CC(=O)O)CC2)CC(=O)NCCN(CC(=O)NCCN(CC(=O)NCCN(CC(=O)NCCN(CC(=O)NCCN(CC(=O)NCCN(CC(=O)NCCN(CC(=O)NCCN(CC(=O)NCCN(CC(N)=O)C(=O)Cn2cnc3c(N)ncnc32)C(=O)Cn2cnc3c(N)ncnc32)C(=O)Cn2cnc3c(=O)[nH]c(N)nc32)C(=O)Cn2cnc3c(N)ncnc32)C(=O)Cn2ccc(N)nc2=O)C(=O)Cn2cnc3c(=O)[nH]c(N)nc32)C(=O)Cn2cc(C)c(=O)[nH]c2=O)C(=O)Cn2cnc3c(=O)[nH]c(N)nc32)C(=O)Cn2cnc3c(N)ncnc32)c(=O)[nH]c1=O [^177Lu-asPNA, ^177Lu-DOTA-anti-CITED1-PNA, metal not drawn]",Radiochemical purity (%),[1],above 91%
same,tissue uptake at 4 h,[2]; bone,2.58 ± 0.63 %ID/g
same,tissue uptake at 12 h,[2]; bone,1.51 ± 0.55 %ID/g
same,tissue uptake at 24 h,[2]; bone,1.03 ± 0.68 %ID/g
same,tissue uptake at 48 h,[2]; bone,0.52 ± 0.23 %ID/g
same,tissue uptake at 4 h,[2]; brain,1.53 ± 0.68 %ID/g
same,tissue uptake at 12 h,[2]; brain,0.42 ± 0.36 %ID/g
same,tissue uptake at 24 h,[2]; brain,0.39 ± 0.77 %ID/g
same,tissue uptake at 48 h,[2]; brain,0.33 ± 0.59 %ID/g
same,tissue uptake at 4 h,[2]; heart,3.67 ± 0.82 %ID/g
same,tissue uptake at 12 h,[2]; heart,3.33 ± 0.25 %ID/g
same,tissue uptake at 24 h,[2]; heart,1.53 ± 0.36 %ID/g
same,tissue uptake at 48 h,[2]; heart,0.54 ± 0.39 %ID/g
same,tissue uptake at 4 h,[2]; intestines,4.92 ± 0.45 %ID/g
same,tissue uptake at 12 h,[2]; intestines,3.17 ± 1.5 %ID/g
same,tissue uptake at 24 h,[2]; intestines,3.03 ± 0.87 %ID/g
same,tissue uptake at 48 h,[2]; intestines,0.85 ± 0.27 %ID/g
same,tissue uptake at 4 h,[2]; kidney,13.8 ± 1.46 %ID/g
same,tissue uptake at 12 h,[2]; kidney,5.96 ± 1.32 %ID/g
same,tissue uptake at 24 h,[2]; kidney,2.06 ± 0.49 %ID/g
same,tissue uptake at 48 h,[2]; kidney,0.87 ± 0.41 %ID/g
same,tissue uptake at 4 h,[2]; liver,13.2 ± 1.26 %ID/g
same,tissue uptake at 12 h,[2]; liver,2.42 ± 0.13 %ID/g
same,tissue uptake at 24 h,[2]; liver,1.81 ± 0.41 %ID/g
same,tissue uptake at 48 h,[2]; liver,1.53 ± 0.23 %ID/g
same,tissue uptake at 4 h,[2]; lung,4.21 ± 0.27 %ID/g
same,tissue uptake at 12 h,[2]; lung,1.86 ± 0.87 %ID/g
same,tissue uptake at 24 h,[2]; lung,1.66 ± 0.52 %ID/g
same,tissue uptake at 48 h,[2]; lung,1.07 ± 0.41 %ID/g
same,tissue uptake at 4 h,[2]; muscle,2.13 ± 0.37 %ID/g
same,tissue uptake at 12 h,[2]; muscle,1.21 ± 0.69 %ID/g
same,tissue uptake at 24 h,[2]; muscle,0.99 ± 0.21 %ID/g
same,tissue uptake at 48 h,[2]; muscle,0.75 ± 0.18 %ID/g
same,tissue uptake at 4 h,[2]; spleen,11 ± 1.07 %ID/g
same,tissue uptake at 12 h,[2]; spleen,4.62 ± 0.58 %ID/g
same,tissue uptake at 24 h,[2]; spleen,2.07 ± 0.62 %ID/g
same,tissue uptake at 48 h,[2]; spleen,1.14 ± 0.14 %ID/g
same,tissue uptake at 4 h,[2]; stomach,4.92 ± 0.26 %ID/g
same,tissue uptake at 12 h,[2]; stomach,2.34 ± 0.42 %ID/g
same,tissue uptake at 24 h,[2]; stomach,2.05 ± 1.03 %ID/g
same,tissue uptake at 48 h,[2]; stomach,0.58 ± 0.27 %ID/g
same,tissue uptake at 4 h,[2]; tumor,5.78 ± 0.87 %ID/g
same,tissue uptake at 12 h,[2]; tumor,5.47 ± 1.03 %ID/g
same,tissue uptake at 24 h,[2]; tumor,4.93 ± 0.47 %ID/g
same,tissue uptake at 48 h,[2]; tumor,3.05 ± 0.66 %ID/g
same,tissue uptake at 4 h,[2]; whole blood,9.45 ± 1.1 %ID/g
same,tissue uptake at 12 h,[2]; whole blood,5.76 ± 0.46 %ID/g
same,tissue uptake at 24 h,[2]; whole blood,1.98 ± 0.41 %ID/g
same,tissue uptake at 48 h,[2]; whole blood,1.77 ± 0.99 %ID/g
same,Tumor/Blood,"[2]; 4h after tail vein injection of 1.85 MBq, tumor-bearing nude mice",0.61±1.24
same,Tumor/Blood,"[2]; 12h after tail vein injection of 1.85 MBq, tumor-bearing nude mice",0.95±0.97
same,blood-brain barrier passage (brain tissue uptake),"[2]; tumor-bearing nude mice, from radioactive marker uptake in brain tissue",could not cross the blood-brain barrier
same,cellular retention,[3],remains in these cells for an extended period of time
same,T/NT (target/non-target) value,[4],5.11
same,tumor growth rate and volume vs asPNA and saline groups,"[5]; 18 days after injection, n = 5, volume a × b^2/2",about two-fold smaller
same,median survival time longer than those of the other two groups,"[5]; vs asPNA and saline groups, n = 5",at least 13 days
